Columns and labels:
[1] = biological target: T1, Transient receptor potential cation channel subfamily A member 1 (Homo sapiens, UniProt O75762); assay: Agonist activity at TRPA1 (unknown origin)
[2] = biological target: T2, Transient receptor potential cation channel subfamily M member 8 (Rattus norvegicus, UniProt Q8R455); assay: Antagonist activity at rat recombinant TRPM8 overexpressed in HEK293 cells assessed as inhibition of menthol-induced intracellular calcium influx preincubated for 5 mins followed by menthol challenge by Fluo-4-AM dye-based spectrofluorimetric analysis; type: cell-based
T2 sequence (Q8R455 whole entry): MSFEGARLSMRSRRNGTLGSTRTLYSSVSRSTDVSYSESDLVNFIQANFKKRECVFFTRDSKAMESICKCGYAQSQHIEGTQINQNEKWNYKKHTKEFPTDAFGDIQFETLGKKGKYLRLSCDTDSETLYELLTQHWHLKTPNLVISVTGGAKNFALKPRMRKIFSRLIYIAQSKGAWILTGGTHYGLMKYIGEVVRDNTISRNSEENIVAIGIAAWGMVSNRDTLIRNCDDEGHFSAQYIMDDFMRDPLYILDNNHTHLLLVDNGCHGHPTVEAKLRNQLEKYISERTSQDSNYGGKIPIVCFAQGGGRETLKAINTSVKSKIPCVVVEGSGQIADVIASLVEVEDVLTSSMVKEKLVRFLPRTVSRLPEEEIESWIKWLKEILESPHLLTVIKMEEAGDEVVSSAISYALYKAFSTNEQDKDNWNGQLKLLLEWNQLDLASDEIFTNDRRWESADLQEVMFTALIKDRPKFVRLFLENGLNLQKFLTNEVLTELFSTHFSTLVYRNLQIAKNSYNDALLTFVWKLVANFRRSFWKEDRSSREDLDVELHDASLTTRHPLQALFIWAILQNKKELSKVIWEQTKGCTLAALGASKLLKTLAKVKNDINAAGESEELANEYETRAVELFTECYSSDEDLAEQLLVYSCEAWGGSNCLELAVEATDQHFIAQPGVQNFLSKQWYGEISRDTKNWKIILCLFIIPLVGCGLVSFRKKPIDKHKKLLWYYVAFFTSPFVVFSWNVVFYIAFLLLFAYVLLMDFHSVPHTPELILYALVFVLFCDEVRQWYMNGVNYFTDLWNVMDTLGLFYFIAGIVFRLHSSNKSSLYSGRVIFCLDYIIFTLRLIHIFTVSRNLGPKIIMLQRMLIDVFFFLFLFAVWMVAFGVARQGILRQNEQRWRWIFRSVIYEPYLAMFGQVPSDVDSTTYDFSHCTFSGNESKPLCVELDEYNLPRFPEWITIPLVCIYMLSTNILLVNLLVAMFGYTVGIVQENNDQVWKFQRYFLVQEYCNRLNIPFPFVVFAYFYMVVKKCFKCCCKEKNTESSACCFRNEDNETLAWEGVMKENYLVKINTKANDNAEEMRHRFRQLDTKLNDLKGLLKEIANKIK

[3] = biological target: T2, Transient receptor potential cation channel subfamily M member 8; assay: Antagonist activity at rat recombinant TRPM8 overexpressed in HEK293 cells assessed as inhibition of icilin-induced intracellular calcium influx preincubated for 5 mins followed by icilin challenge by Fluo-4-AM dye-based spectrofluorimetric analysis; type: cell-based
[4] = biological target: Transient receptor potential cation channel subfamily M member 8 (Rattus norvegicus) (UniProt Q8R455); assay: Agonist activity at rat recombinant TRPM8 overexpressed in HEK293 cells assessed as induction of intracellular calcium influx by Fluo-4-AM dye-based spectrofluorimetric analysis relative to ionomycin; type: cell-based; parameters: concentration or dose not given beside the values
Chain of Transient receptor potential cation channel subfamily M member 8 (Rattus norvegicus) (Q8R455 whole entry, looked up): as the sequence (Q8R455 whole entry) above

[5] = biological target: T3, Transient receptor potential cation channel subfamily A member 1 (Rattus norvegicus, UniProt Q6RI86); assay: Antagonist activity at rat recombinant TRPA1 overexpressed in HEK293 cells assessed as inhibition of allyl isothiocyanate-induced intracellular calcium influx preincubated for 5 mins followed by allyl isothiocyanate challenge by Fluo-4-AM dye-based spectrofluorimetric analysis; type: cell-based
T3 sequence (Q6RI86 whole entry): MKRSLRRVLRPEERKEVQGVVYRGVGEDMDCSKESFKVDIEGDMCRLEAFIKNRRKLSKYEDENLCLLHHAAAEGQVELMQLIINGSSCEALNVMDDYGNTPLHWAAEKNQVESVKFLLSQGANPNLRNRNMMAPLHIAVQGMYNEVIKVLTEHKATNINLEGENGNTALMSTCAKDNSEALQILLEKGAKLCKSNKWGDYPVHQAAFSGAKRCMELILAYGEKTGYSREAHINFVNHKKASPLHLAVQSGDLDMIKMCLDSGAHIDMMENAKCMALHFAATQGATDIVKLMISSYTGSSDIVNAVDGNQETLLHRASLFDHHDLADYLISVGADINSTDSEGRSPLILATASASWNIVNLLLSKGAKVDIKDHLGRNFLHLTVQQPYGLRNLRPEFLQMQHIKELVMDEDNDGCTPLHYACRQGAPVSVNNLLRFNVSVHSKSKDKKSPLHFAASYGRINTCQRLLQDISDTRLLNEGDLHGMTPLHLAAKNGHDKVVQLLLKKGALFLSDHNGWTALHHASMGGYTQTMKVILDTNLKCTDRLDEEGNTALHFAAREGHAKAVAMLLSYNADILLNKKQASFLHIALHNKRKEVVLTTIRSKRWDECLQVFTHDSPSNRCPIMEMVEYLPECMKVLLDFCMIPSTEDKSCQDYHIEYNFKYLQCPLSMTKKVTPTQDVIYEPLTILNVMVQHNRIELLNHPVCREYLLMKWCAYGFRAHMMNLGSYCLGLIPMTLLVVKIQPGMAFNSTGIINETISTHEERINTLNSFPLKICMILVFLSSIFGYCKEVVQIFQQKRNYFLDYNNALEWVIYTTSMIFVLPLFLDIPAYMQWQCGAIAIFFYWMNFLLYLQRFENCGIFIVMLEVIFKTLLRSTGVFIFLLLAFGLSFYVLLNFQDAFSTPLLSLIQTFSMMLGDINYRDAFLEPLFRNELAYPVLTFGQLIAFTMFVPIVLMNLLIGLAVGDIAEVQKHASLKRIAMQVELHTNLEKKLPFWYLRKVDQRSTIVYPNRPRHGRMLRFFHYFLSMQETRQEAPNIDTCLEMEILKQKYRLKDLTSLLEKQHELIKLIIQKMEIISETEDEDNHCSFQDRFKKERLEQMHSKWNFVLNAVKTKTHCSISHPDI
In short: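 Test compounds were preincubated for 5 min in the cuvette with Fluo-4-loaded rat TRPA1-HEK293 cells in Tyrode's buffer, followed by 100 µM AITC challenge.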

[6] = biological target: T3, Transient receptor potential cation channel subfamily A member 1; assay: Agonist activity at rat recombinant TRPA1 overexpressed in HEK293 cells assessed as induction of intracellular calcium influx by Fluo-4-AM dye-based spectrofluorimetric analysis; type: cell-based
[7] = biological target: Transient receptor potential cation channel subfamily A member 1 (Rattus norvegicus) (UniProt Q6RI86); assay: Agonist activity at rat recombinant TRPA1 overexpressed in HEK293 cells assessed as induction of intracellular calcium influx by Fluo-4-AM dye-based spectrofluorimetric analysis relative to allyl isothiocyanate; type: cell-based
Chain of Transient receptor potential cation channel subfamily A member 1 (Rattus norvegicus) (Q6RI86 whole entry): as above

[8] = biological target: T2, Transient receptor potential cation channel subfamily M member 8; assay: Agonist activity at rat recombinant TRPM8 overexpressed in HEK293 cells assessed as induction of intracellular calcium influx by Fluo-4-AM dye-based spectrofluorimetric analysis; type: cell-based
[9] = biological target: T1, Transient receptor potential cation channel subfamily A member 1; assay: Antagonist activity at TRPA1 (unknown origin) assessed as inhibition of mustard oil-activated […]
In short: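 Rat TRPA1 stably expressed in HEK293 cells grown in EMEM with 10% FBS. Cells were loaded with Fluo-4-AM (4 µM) for 1 h at room temperature, then suspended in Tyrode's buffer pH 7.4. Compound was added 5 min before 100 µM allyl isothiocyanate. Ca2+ fluorescence (ex 488/em 516 nm) was read at 25 °C, with the agonist-alone response set as 100%.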

T1 sequence (O75762 whole entry): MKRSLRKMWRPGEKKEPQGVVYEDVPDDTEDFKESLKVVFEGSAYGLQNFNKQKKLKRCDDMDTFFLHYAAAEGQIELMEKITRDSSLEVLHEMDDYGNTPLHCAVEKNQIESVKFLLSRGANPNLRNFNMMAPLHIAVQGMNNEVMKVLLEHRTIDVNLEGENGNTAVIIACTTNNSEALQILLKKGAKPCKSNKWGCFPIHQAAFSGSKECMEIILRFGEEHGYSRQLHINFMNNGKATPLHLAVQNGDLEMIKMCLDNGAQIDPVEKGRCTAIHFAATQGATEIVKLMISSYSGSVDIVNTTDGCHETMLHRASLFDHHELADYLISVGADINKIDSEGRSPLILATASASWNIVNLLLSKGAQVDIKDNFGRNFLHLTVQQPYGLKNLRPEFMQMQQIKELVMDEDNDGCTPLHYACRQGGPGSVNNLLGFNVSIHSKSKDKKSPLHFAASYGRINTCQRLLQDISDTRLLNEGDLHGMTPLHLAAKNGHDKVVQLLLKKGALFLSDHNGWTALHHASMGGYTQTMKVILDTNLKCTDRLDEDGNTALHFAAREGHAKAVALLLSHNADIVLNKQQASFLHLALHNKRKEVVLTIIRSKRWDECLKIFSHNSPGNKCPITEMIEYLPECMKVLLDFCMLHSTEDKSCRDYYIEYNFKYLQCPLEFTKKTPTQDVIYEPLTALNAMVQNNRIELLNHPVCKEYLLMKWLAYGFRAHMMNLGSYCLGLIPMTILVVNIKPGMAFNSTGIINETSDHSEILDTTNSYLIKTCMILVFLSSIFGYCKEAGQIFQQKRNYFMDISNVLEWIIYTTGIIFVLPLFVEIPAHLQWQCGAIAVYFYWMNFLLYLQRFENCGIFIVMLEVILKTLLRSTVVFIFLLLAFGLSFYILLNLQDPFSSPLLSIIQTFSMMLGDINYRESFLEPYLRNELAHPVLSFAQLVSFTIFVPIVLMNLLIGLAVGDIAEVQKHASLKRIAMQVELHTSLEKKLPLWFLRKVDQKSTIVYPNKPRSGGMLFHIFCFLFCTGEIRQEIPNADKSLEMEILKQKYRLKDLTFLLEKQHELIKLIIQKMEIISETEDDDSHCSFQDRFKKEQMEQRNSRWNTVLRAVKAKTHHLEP

Compound	EC50 [1]	IC50 [2]	IC50 [3]	Efficacy [4]	IC50 [5]	EC50 [6]	Efficacy [7]	EC50 [8]	IC50 [9]
CCC/C=C1\OC(=O)c2ccccc21 [Z-butylidenephthalide]	–	153 µM	141 µM	–	44.5 µM	–	–	–	–
O=C1O/C(=C\c2ccccc2)c2ccccc21	–	10.2 µM	8.3 µM	< 10%	2.9 µM	3 µM	93.6%	–	–
CCC/C=C1\OC(=O)c2ccccc21 (mixture of isomers) [Z-butylidenephthalide]	–	–	–	–	–	–	–	–	23 µM
C=C1OC(=O)c2c(C)cc(C)cc21	–	128 µM	90.1 µM	< 10%	34 µM	17.2 µM	85.1%	–	–
Cc1ccc(/C=C2\OC(=O)c3ccccc32)cc1	–	25.1 µM	7.2 µM	< 10%	2.4 µM	4.3 µM	126%	–	–
C/C=C1\OC(=O)c2ccc(OC)cc21	–	> 200 µM	161 µM	< 10%	> 100 µM	21.7 µM	24.6%	–	–
C=C1OC(=O)c2cc(F)ccc21	–	> 200 µM	> 200 µM	< 10%	> 100 µM	32.2 µM	10.2%	–	–
CCC/C=C1\OC(=O)c2ccccc21	–	–	–	< 10%	–	–	< 10%	–	–
Cc1cc(C)c2c(c1)/C(=C/c1ccccc1)OC2=O	–	1.9 µM	1 µM	< 10%	0.8 µM	1.1 µM	117%	–	–

Continued, in another order:

EC50 [1]	IC50 [2]	IC50 [3]	Efficacy [4]	IC50 [5]	EC50 [6]	Efficacy [7]	EC50 [8]	Compound	IC50 [9]
44 µM	–	–	–	–	–	–	–	CCC/C=C1\OC(=O)C2=C1CCC=C2 [LIGUSTILIDE]	–
–	48.1 µM	14.9 µM	< 10%	1.5 µM	2 µM	112%	–	O=C1O/C(=C\c2ccc(Cl)cc2)c2ccccc21	–
–	11.3 µM	3.4 µM	12.9%	2.2 µM	1.3 µM	65.1%	1.8 µM	COc1ccc(/C=C2\OC(=O)c3ccccc32)cc1	–
–	12.1 µM	7.7 µM	< 10%	36.3 µM	15.8 µM	43.7%	–	CC/C=C1\OC(=O)c2c(C)cc(C)cc21	–
